Results reported in ChEMBL document CHEMBL1156332, “Polysubstituted pyrazoles, part 6. Synthesis of some 1-(4-chlorophenyl)-4-hydroxy-1H-pyrazol-3-carbonyl derivatives linked to nitrogenous heterocyclic ring systems as potential antitumor agents” (2010).
Calls of active or inactive are those of the source. No cut-off for these calls is given here.

How the values were obtained:
Format in all cases: functional
BT-549 = experiment: Growth inhibition of human BT549 cells after 48 hrs by sulforhodamine B assay; conditions: BT-549, 48 h
Outline: (§1)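 NCI 60-line panel, five concentrations (0.01–100 µM) from DMSO stock diluted in medium with gentamicin. Cells were plated 24 h before dosing, with time-zero plates fixed at drug addition, then exposed 48 h at 37 °C, 5% CO₂. Adherent cells were fixed with cold TCA (10% final) and suspension cells with 16% TCA. Staining used 0.4% SRB, solubilised in 10 mM Tris and read at 515 nm. GI₅₀ was taken from log concentration–% growth curves.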

HCC 2998 = experiment: Growth inhibition of human HCC2998 cells after 48 hrs by sulforhodamine B assay; conditions: HCC 2998, 48 h; outline: as §1
[1] = Cytotoxicity against human CNS cancer cells after 48 hrs by sulforhodamine B assay; conditions: Cancer cell lines
Outline: (§2)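 NCI five-dose screen: about 60 human tumour lines grouped into nine subpanels were plated and incubated 24 h before dosing. Compounds went in as DMSO stock and were diluted in medium to five final concentrations (0.01–100 µM). Exposure was 48 h continuous at 37 °C, 5% CO₂, followed by TCA fixation and SRB staining read at 515 nm. Per-line GI₅₀, TGI and LC₅₀ came from log concentration–% growth curves, averaged per subpanel as MG-MID.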

T47D = experiment: Growth inhibition of human T47D cells after 48 hrs by sulforhodamine B assay
Outline: (§3)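 Adherent lines plated and held 24 h at 37 °C, 5% CO2, 100% humidity; time-zero plates TCA-fixed at drug addition. Drugs from DMSO stocks were made into five concentrations by 10-fold or half-log serial dilution and applied for 48 h continuous exposure. Cells were fixed with cold TCA (10% final) for 60 min at 4 °C, then stained with 0.4% SRB in 1% acetic acid for 10 min. Dye was solubilized in 10 mM Tris base and read at 515 nm. GI50 was taken from log concentration–growth curves.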

A549 = experiment: Growth inhibition of human A549 cells after 48 hrs by sulforhodamine B assay; conditions: A549, 48 h; outline: as §1
HL-60(TB) = experiment: Growth inhibition of human HL-60(TB) cells after 48 hrs by sulforhodamine B assay; conditions: HL-60, 48 h
Outline: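 NCI 60-cell panel. Cells were preincubated 24 h at 37 °C in 5% CO2, then time-zero plates were TCA-fixed. Drugs were dissolved in DMSO and given at five concentrations (10-fold or half-log dilutions) for 48 h. Suspension cells were fixed with TCA (16% final), stained with 0.4% SRB and read at 515 nm. GI50 is the concentration giving 50% decrease in net growth, taken from log concentration–growth curves.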

A498 = experiment: Growth inhibition of human A498 cells after 48 hrs by sulforhodamine B assay; conditions: A498, 48 h; outline: as §1
LOX IMVI = experiment: Growth inhibition of human LOXIMVI cells after 48 hrs by sulforhodamine B assay; outline: as §1
RXF 393 = experiment: Growth inhibition of human […] cells after 48 hrs by sulforhodamine B assay; conditions: RXF 393, 48 h; outline: as §1
EKVX = experiment: Growth inhibition of human EKVX cells after 48 hrs by sulforhodamine B assay; outline: as §1
SR = experiment: Growth inhibition of human SR cells after 48 hrs by sulforhodamine B assay
Outline: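 Suspension leukemia line pre-incubated 24 h at 37 °C, 5% CO2; time-zero plates fixed at drug addition. Five drug concentrations were made by serial dilution from DMSO stocks and applied for 48 h. Settled cells were fixed with 80% TCA (16% final), stained with 0.4% SRB in 1% acetic acid, solubilized in 10 mM Tris base, and read at 515 nm. GI50 = concentration giving 50% decrease in net growth.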

SK-MEL-28 = experiment: Growth inhibition of human SK-MEL-28 cells after 48 hrs by sulforhodamine B assay; conditions: SK-MEL-28, 48 h; outline: as §3
NCI-H23 = experiment: Growth inhibition of human NCI-H23 cells after 48 hrs by sulforhodamine B assay; conditions: NCI-H23, 48 h; outline: as §1
[2] = Growth inhibition of human NCI-H322 cells after 48 hrs by sulforhodamine B assay; conditions: NCI-H322, 48 h; outline: as §1
CAKI-1 = experiment: Growth inhibition of human Caki1 cells after 48 hrs by sulforhodamine B assay; conditions: CAKI-1, 48 h; outline: as §1
UO-31 = experiment: Growth inhibition of human UO31 cells after 48 hrs by sulforhodamine B assay; conditions: UO-31, 48 h; outline: as §3
SK-MEL-5 = experiment: Growth inhibition of human SK-MEL-5 cells after 48 hrs by sulforhodamine B assay; conditions: SK-MEL-5, 48 h; outline: as §3
[3] = Cytotoxicity against human ovarian cancer cells after 48 hrs by sulforhodamine B assay; conditions: Cancer cell lines; outline: as §2
[4] = Cytotoxicity against human melanoma cells after 48 hrs by sulforhodamine B assay; conditions: Melanoma cell; for CC50: read-out: LC50 (the source's name); outline: as §2
CCRF-CEM = experiment: Growth inhibition of human CCRF-CEM cells after 48 hrs by sulforhodamine B assay; outline: as §1
COLO 205 = experiment: Growth inhibition of human COLO205 cells after 48 hrs by sulforhodamine B assay; conditions: COLO 205, 48 h; outline: as §1
SF-295 = experiment: Growth inhibition of human SF295 cells after 48 hrs by sulforhodamine B assay; conditions: SF-295, 48 h; outline: as §1
MOLT-4 = experiment: Growth inhibition of human MOLT4 cells after 48 hrs by sulforhodamine B assay; conditions: MOLT-4, 48 h; outline: as §1
NCI-H522 = experiment: Growth inhibition of human NCI-H522 cells after 48 hrs by sulforhodamine B assay; conditions: NCI-H522, 48 h; outline: as §1
PC-3 = experiment: Growth inhibition of human PC3 cells after 48 hrs by sulforhodamine B assay; conditions: PC-3, 48 h; outline: as §1
SK-MEL-2 = experiment: Growth inhibition of human SK-MEL-2 cells after 48 hrs by sulforhodamine B assay; outline: as §3

Row | Structure (SMILES) | GI50 (BT-549) [µM] | GI50 (HCC 2998) [µM] | GI50 [1] [µM] | TGI [1] [µM] | GI50 (T47D) [µM] | GI50 (A549) [µM] | GI50 (HL-60(TB)) [µM] | GI50 (A498) [µM] | GI50 (LOX IMVI) [µM] | GI50 (RXF 393) [µM] | GI50 (EKVX) [µM] | GI50 (SK-MEL-28) [µM] | GI50 (NCI-H23) [µM] | GI50 [2] [µM] | GI50 (CAKI-1) [µM] | GI50 (UO-31) [µM] | GI50 (SK-MEL-5) [µM] | GI50 [3] [µM] | TGI [3] [µM] | GI50 [4] [µM] | further results
1 | CC1=NN(C(=O)c2nn(-c3ccc(Cl)cc3)cc2O)C(=O)C1 | 0.65 | 3.67 | 1.09 | 79.6 | 2.66 | 0.82 | 1.17 | 0.45 | 1.55 | 15.4 | 2.21 | 3.06 | 2.9 | 0.85 | 1.06 | 0.67 | 1.7 | 1.74 | 83.8 | 1.82 | GI50 (SR): 0.42 µM; TGI [4]: 70.5 µM; CC50 [4]: 93.6 µM; GI50 (CCRF-CEM): 0.42 µM; GI50 (COLO 205): 4.81 µM; GI50 (SF-295): 0.23 µM; GI50 (MOLT-4): 1.87 µM; GI50 (NCI-H522): 2.84 µM
2 | O=C1CC(=O)N(C(=O)c2nn(-c3ccc(Cl)cc3)cc2O)N1 | 0.37 | 4.74 | 0.33 | 87.9 | 0.45 | 0.36 | 0.77 | 0.11 | 1.37 | 0.31 | 0.85 | 5.26 | 0.49 | 0.53 | 0.65 | 0.55 | 1.92 | 1.08 | 84 | 1.6 | GI50 (PC-3): 0.36 µM; GI50 (SR): 0.26 µM; GI50 (SK-MEL-2): inactive; TGI [4]: 50.1 µM; CC50 [4]: 85.2 µM; GI50 (CCRF-CEM): 0.42 µM; GI50 (COLO 205): 0.94 µM; GI50 (SF-295): 0.15 µM; GI50 (MOLT-4): 0.41 µM; GI50 (NCI-H522): 0.3 µM
3 | Cc1c2c(nn1C(=O)c1nn(-c3ccc(Cl)cc3)cc1O)-c1ccccc1CC2 | 0.029 | 0.502 | 0.036 | 69.1 | 0.059 | 0.034 | 0.051 | 0.024 | 0.075 | 0.047 | 0.071 | 0.092 | 0.041 | 0.054 | 0.127 | 0.099 | 0.37 | 0.115 | 83.6 | 0.14 | GI50 (PC-3): 0.037 µM; GI50 (SK-MEL-2; SK-MEL-2, 48 h): 5.54 µM; TGI [4]: 52.1 µM; CC50 [4]: 86.4 µM; GI50 (CCRF-CEM): 0.057 µM; GI50 (COLO 205): 0.291 µM; GI50 (SF-295): 0.02 µM; GI50 (MOLT-4): 0.043 µM; GI50 (NCI-H522): 0.055 µM
4 | Cc1cc(C)n(C(=O)c2nn(-c3ccc(Cl)cc3)cc2O)n1 | 2.19 | 15.1 | 3.13 | 69.2 | 3.66 | 3.72 | 3.96 | 2.9 | 3.94 | 4.58 | 4.87 | 6.28 | 3.31 | 6.17 | 4.23 | 3.01 | 6.76 | 5.27 | 87.8 | 4.95 | GI50 (PC-3): 7.05 µM; GI50 (SR): inactive; TGI [4]: 71.4 µM; CC50 [4]: 92.8 µM; GI50 (CCRF-CEM): 3.66 µM; GI50 (COLO 205): 18.5 µM; GI50 (SF-295): 1.81 µM; GI50 (NCI-H522): 7.37 µM
5 | O=C(c1nn(-c2ccc(Cl)cc2)cc1O)n1nc(-c2ccco2)cc1C(F)(F)F | 1.14 | 10.5 | 2.99 | 90.5 | 4.16 | 7.23 | 2.42 | 8.71 | 2.37 | 0.03 | 1.99 | 9.22 | 5.59 | 0.83 | 2.43 | 3.84 | 2.49 | 2.18 | 94.5 | 4.14 | GI50 (PC-3): 26.3 µM; GI50 (SK-MEL-2; SK-MEL-2, 48 h): 3.82 µM; TGI [4]: 63.7 µM; CC50 [4]: 89.4 µM; GI50 (CCRF-CEM): 0.69 µM; GI50 (COLO 205): 2.97 µM; GI50 (SF-295): 0.48 µM; GI50 (MOLT-4): 2.55 µM; GI50 (NCI-H522): 2.67 µM
